How the values were obtained:
Rattus norvegicus [1] = experiment: In vivo neuroprotective activity in Sprague-Dawley rat transient middle cerebral artery occlusion model assessed as reduction of infarct size at 6 mg/kg, iv measured 24 hrs post reperfusion by TTC staining assay relative to vehicle-treated control; assay type: functional; parameters: scale not given: the % may be the effect or the level left
How it was run: (§1)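 Male Sprague-Dawley rats, 7 weeks, 260–280 g, under 10% chloral hydrate ip. Right MCA occluded 60 min by tip-burned 4-0 nylon thread via common carotid, then reperfused. Saline or drug given iv at reperfusion, ethanol as cosolvent. Killed 24 h later; six 2 mm slices in 1% TTC in PBS, 37 °C, 30 min. Infarct area traced as % of total area; n = 12.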

[2] = Cmax in Sprague-Dawley rat plasma at 2 x 10^-5 mol/kg, iv measured at 2 mins by LC-MS analysis; assay type: ADME, organism-based; settings: 2e-05 mol/kg
How it was run: (§2)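 Male Sprague-Dawley rats (260-280 g, n = 4) given a single iv dose of 6 mg/kg. Blood was taken from the jugular vein into heparin tubes under ether, and plasma was spun out and stored at -70 °C. After saline perfusion, cortex was homogenized in 2 volumes of water. Samples were precipitated with acetonitrile with internal standard added and quantified by LC-MS against a weighted linear calibration.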

Cortex = experiment: Clearance in Sprague-Dawley rat cortex at 2 x 10^-5 mol/kg, iv by LC-MS analysis; assay type: ADME, organism-based; settings: in vivo; how it was run: as §2
[3] = Volume of distribution in Sprague-Dawley rat cortex at 2 x 10^-5 mol/kg, iv by LC-MS analysis; assay type: ADME, organism-based; settings: 2e-05 mol/kg; how it was run: as §2
Rattus norvegicus [4] = experiment: In vivo neuroprotective activity in iv dosed Sprague-Dawley rat transient middle cerebral artery occlusion model assessed as reduction of infarct size measured 24 hrs post reperfusion by TTC staining assay; assay type: functional, organism-based; how it was run: as §1
PC-12 = experiment: Neuroprotective activity in rat PC12 cells assessed as attenuation of oxygen-glucose deprivation-induced cellular damage at 10 uM by MTT assay relative to control; assay type: functional
How it was run: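 PC12 cells were seeded at 5×10^3/well for 24 h. OGD insult was low-glucose medium plus 5 mM sodium dithionite for 24 h, given together with 10 µM compound. MTT (5 mg/mL) was added for 4 h and absorbance read at 570 nm. Viability was expressed as % of full-medium control; n = 3.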

[5] = Tmax in Sprague-Dawley rat cortex at 2 x 10^-5 mol/kg, iv by LC-MS analysis; assay type: ADME, organism-based; settings: 2e-05 mol/kg; how it was run: as §2
[6] = Tmax in Sprague-Dawley rat plasma at 2 x 10^-5 mol/kg, iv by LC-MS analysis; assay type: ADME, organism-based; settings: 2e-05 mol/kg; how it was run: as §2
Rattus norvegicus [7] = experiment: In vivo neuroprotective activity in iv dosed Sprague-Dawley rat transient middle cerebral artery occlusion model assessed as suppression of neuronal loss in cerebral cortex measured 24 hrs post reperfusion by nissl staining assay; assay type: functional, organism-based
How it was run: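 After 60 min transient MCAO with iv treatment at reperfusion, rats were perfused at 24 h with PBS, then 4% buffered paraformaldehyde. Brains were paraffin-embedded and coronal sections stained with 0.5% cresyl fast violet (Nissl). Cortex and hippocampus were examined at 200×.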

[8] = Clearance in Sprague-Dawley rat plasma at 2 x 10^-5 mol/kg, iv by LC-MS analysis; assay type: ADME, organism-based; settings: 2e-05 mol/kg; how it was run: as §2

In the case of `COc1cc(O)cc2oc(=O)c(N3CCN(C)CC3)c(C)c12`, the Activity (Rattus norvegicus [1]) is reported as 18.89%, the Cmax [2] is reported as 13300 ng/mL and the CL (Cortex) is reported as 0.558 L/min. The Vd [3] was 12.3 L, the Activity (Rattus norvegicus [4]) was “Dose-dependent effect” and the Activity (PC-12) was 66%. The Tmax [5] was 2 min, the Tmax [6] was 2 min and the Activity (Rattus norvegicus [7]) was “Dose-dependent effect”. For the same compound, the clearance [8] was 9 mL/min.

Reference: ChEMBL document CHEMBL2417530, “Coumarin derivatives protect against ischemic brain injury in rats” (Eur J Med Chem, 2013)
